Experimental data as given in publication PMC5114172 (Journal of applied toxicology : JAT, 2016).

Legend:
Type in all cases: cell-based, human
[1] = system: MD-PBMCs; experiment: IL-1β secretion
[2] = system: PBMCs plus Granulocytes; experiment: IL-1β secretion assay; details: for Interleukin 1 beta secreted: PBMCs plus Granulocytes
How it was run: (§1)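 NK cells, MD-PBMCs, PBMCs or granulocytes (1.5 million/mL) or PBMC+granulocytes (0.75 million/mL each), per donor, exposed 24 h, 48 h or 6 days to 0.05–5 μM test compound diluted from DMSO stock, with DMSO controls. Supernatants kept at −70 °C. IL-1β by sandwich ELISA: HRP detection antibody, acid-stopped substrate, A450 against standards. Detection limit 3 pg/mL; triplicates; ANOVA then t test versus control, p<0.05.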

[3] = system: Granulocytes; experiment: IL-1β secretion assay
How it was run: as §1

SMILES: CCC[CH2][Sn][CH2]CCC [DBT, Dibutyltin]
- Interleukin 1 beta secreted ([1]; donor F372, 24 h, 0.1 μM DBT, no inhibitor (SB202190 experiment)): 1985 ± 53 pg/mL
- Interleukin 1 beta secreted ([1]; donor F385, 24 h, 0.05 μM DBT + SB202190): 65 ± 24 pg/mL
- Interleukin 1 beta secreted ([1]; donor F385, 24 h, 0.05 μM DBT, no inhibitor (SB202190 experiment)): 1863 ± 83 pg/mL
- Interleukin 1 beta secreted ([1]; donor F385, 24 h, 0.1 μM DBT, no inhibitor (SB202190 experiment)): 1126 ± 29 pg/mL
- Interleukin 1 beta secreted ([2]; donor F148, 24 h, 0.05 μM DBT): 4217 ± 397 pg/mL
- Interleukin 1 beta secreted ([2]; donor F148, 24 h, 0.1 μM DBT): 3060 ± 191 pg/mL
- Interleukin 1 beta secreted ([2]; donor F148, 24 h, 0.25 μM DBT): 3344 ± 212 pg/mL
- Interleukin 1 beta secreted ([2]; donor F148, 24 h, 0.5 μM DBT): 7275 ± 2061 pg/mL
- Interleukin 1 beta secreted ([2]; donor F148, 24 h, 1 μM DBT): 2011 ± 148 pg/mL
- Interleukin 1 beta secreted ([2]; donor F148, 24 h, 2.5 μM DBT): 736 ± 552 pg/mL
- Interleukin 1 beta secreted ([2]; donor F148, 24 h, 5 μM DBT): 197 ± 78 pg/mL
- Interleukin 1 beta secreted ([2]; donor F148, 48 h, 0.05 μM DBT): 646 ± 25 pg/mL
- Interleukin 1 beta secreted ([2]; donor F148, 48 h, 0.1 μM DBT): 864 ± 11 pg/mL
- Interleukin 1 beta secreted ([2]; donor F148, 48 h, 0.25 μM DBT): 1017 ± 76 pg/mL
- Interleukin 1 beta secreted ([2]; donor F148, 48 h, 0.5 μM DBT): 1191 ± 200 pg/mL
- Interleukin 1 beta secreted ([2]; donor F148, 48 h, 1 μM DBT): 491 ± 26 pg/mL
- Interleukin 1 beta secreted ([2]; donor F148, 6 day, 0.5 μM DBT): 3 ± 1 pg/mL
- Interleukin 1 beta secreted ([2]; donor F154, 24 h, 0.05 μM DBT): 1364 ± 181 pg/mL
- Interleukin 1 beta secreted ([2]; donor F154, 24 h, 0.1 μM DBT): 1059 ± 141 pg/mL
- Interleukin 1 beta secreted ([2]; donor F154, 24 h, 0.25 μM DBT): 835 ± 38 pg/mL
- Interleukin 1 beta secreted ([2]; donor F154, 24 h, 0.5 μM DBT): 538 ± 33 pg/mL
- Interleukin 1 beta secreted ([2]; donor F154, 24 h, 1 μM DBT): 386 ± 157 pg/mL
- Interleukin 1 beta secreted ([2]; donor F154, 48 h, 0.05 μM DBT): 358 ± 88 pg/mL
- Interleukin 1 beta secreted ([2]; donor F154, 48 h, 0.1 μM DBT): 346 ± 40 pg/mL
- Interleukin 1 beta secreted ([2]; donor F154, 48 h, 0.25 μM DBT): 372 ± 47 pg/mL
- Interleukin 1 beta secreted ([2]; donor F154, 48 h, 0.5 μM DBT): 372 ± 24 pg/mL
- Interleukin 1 beta secreted ([2]; donor F154, 48 h, 1 μM DBT): 322 ± 11 pg/mL
- Interleukin 1 beta secreted ([2]; donor F154, 48 h, 2.5 μM DBT): 321 ± 35 pg/mL
- Interleukin 1 beta secreted ([2]; donor F154, 48 h, 5 μM DBT): 321 ± 20 pg/mL
- Interleukin 1 beta secreted ([2]; donor F154, 6 day, 0.05 μM DBT): 65 ± 34 pg/mL
- Interleukin 1 beta secreted ([2]; donor F154, 6 day, 0.1 μM DBT): 31 ± 16 pg/mL
- Interleukin 1 beta secreted ([2]; donor F154, 6 day, 0.25 μM DBT): 8 ± 1 pg/mL
- Interleukin 1 beta secreted ([2]; donor F154, 6 day, 0.5 μM DBT): 11 ± 0 pg/mL
- Interleukin 1 beta secreted ([2]; donor F154, 6 day, 1 μM DBT): 10 ± 0 pg/mL
- Interleukin 1 beta secreted ([2]; donor F154, 6 day, 2.5 μM DBT): 3 ± 0 pg/mL
- Interleukin 1 beta secreted ([2]; donor F159, 24 h, 0.05 μM DBT): 438 ± 18 pg/mL
- Interleukin 1 beta secreted ([2]; donor F159, 24 h, 0.1 μM DBT): 375 ± 28 pg/mL
- Interleukin 1 beta secreted ([2]; donor F159, 24 h, 0.25 μM DBT): 648 ± 18 pg/mL
- Interleukin 1 beta secreted ([2]; donor F159, 24 h, 0.5 μM DBT): 620 ± 40 pg/mL
- Interleukin 1 beta secreted ([2]; donor F159, 24 h, 1 μM DBT): 617 ± 74 pg/mL
- Interleukin 1 beta secreted ([2]; donor F159, 24 h, 2.5 μM DBT): 87 ± 12 pg/mL
- Interleukin 1 beta secreted ([2]; donor F159, 48 h, 0.05 μM DBT): 109 ± 93 pg/mL
- Interleukin 1 beta secreted ([2]; donor F159, 48 h, 0.1 μM DBT): 48 ± 8 pg/mL
- Interleukin 1 beta secreted ([2]; donor F159, 48 h, 0.25 μM DBT): 141 ± 16 pg/mL
- Interleukin 1 beta secreted ([2]; donor F159, 48 h, 0.5 μM DBT): 226 ± 16 pg/mL
- Interleukin 1 beta secreted ([2]; donor F159, 48 h, 1 μM DBT): 311 ± 39 pg/mL
- Interleukin 1 beta secreted ([2]; donor F159, 48 h, 2.5 μM DBT): 505 ± 54 pg/mL
- Interleukin 1 beta secreted ([2]; donor F159, 48 h, 5 μM DBT): 192 ± 15 pg/mL
- Interleukin 1 beta secreted ([2]; donor F159, 6 day, 0.05 μM DBT): 3 ± 2 pg/mL
- Interleukin 1 beta secreted ([2]; donor F159, 6 day, 0.1 μM DBT): 3 ± 2 pg/mL
- Interleukin 1 beta secreted ([2]; donor F159, 6 day, 0.5 μM DBT): 5 ± 1 pg/mL
- Interleukin 1 beta secreted ([2]; donor F159, 6 day, 1 μM DBT): 5 ± 1 pg/mL
- Interleukin 1 beta secreted ([2]; donor F159, 6 day, 2.5 μM DBT): 7 ± 1 pg/mL
- Interleukin 1 beta secreted ([2]; donor F173, 24 h, 0.05 μM DBT): 150 ± 26 pg/mL
- Interleukin 1 beta secreted ([2]; donor F173, 24 h, 0.1 μM DBT): 168 ± 34 pg/mL
- Interleukin 1 beta secreted ([2]; donor F173, 24 h, 0.25 μM DBT): 146 ± 12 pg/mL
- Interleukin 1 beta secreted ([2]; donor F173, 24 h, 0.5 μM DBT): 165 ± 13 pg/mL
- Interleukin 1 beta secreted ([2]; donor F173, 24 h, 1 μM DBT): 632 ± 19 pg/mL
- Interleukin 1 beta secreted ([2]; donor F173, 24 h, 2.5 μM DBT): 287 ± 22 pg/mL
- Interleukin 1 beta secreted ([2]; donor F173, 24 h, 5 μM DBT): 140 ± 10 pg/mL
- Interleukin 1 beta secreted ([2]; donor F173, 48 h, 0.05 μM DBT): 57 ± 35 pg/mL
- Interleukin 1 beta secreted ([2]; donor F173, 48 h, 0.1 μM DBT): 17 ± 2 pg/mL
- Interleukin 1 beta secreted ([2]; donor F173, 48 h, 0.25 μM DBT): 42 ± 6 pg/mL
- Interleukin 1 beta secreted ([2]; donor F173, 48 h, 0.5 μM DBT): 32 ± 1 pg/mL
- Interleukin 1 beta secreted ([2]; donor F173, 48 h, 1 μM DBT): 160 ± 2 pg/mL
- Interleukin 1 beta secreted ([2]; donor F173, 48 h, 2.5 μM DBT): 124 ± 3 pg/mL
- Interleukin 1 beta secreted ([2]; donor F173, 48 h, 5 μM DBT): 63 ± 1 pg/mL
- average of the maximum fold increase in IL-β secretion ([2]; PBMCs+granulocytes, 24 h, across donors): 3.8 fold
- fold increase in IL-1β secretion ([2]; PBMCs+granulocytes, donor F159, 24 h, 0.25 μM DBT): 1.9 fold
- fold increase in IL-1β secretion ([2]; PBMCs+granulocytes, donor F159, 24 h, 0.5 μM DBT): 1.8 fold
- fold increase in IL-1β secretion ([2]; PBMCs+granulocytes, donor F159, 24 h, 1 μM DBT): 1.8 fold
- fold increase in IL-1β secretion ([2]; PBMCs+granulocytes, donor F159, 48 h, 0.25 μM DBT): 35 fold
- fold increase in IL-1β secretion ([2]; PBMCs+granulocytes, donor F159, 48 h, 0.5 μM DBT): 56 fold
- fold increase in IL-1β secretion ([2]; PBMCs+granulocytes, donor F159, 48 h, 1 μM DBT): 77 fold
- Secretion of IL-1β ([3]; 4 donors, 24 h, any of the conditions tested, limit of detection): ≤ 3 pg/mL
- average of the maximum fold increase in IL-β secretion ([3]; 24 h, across donors): 3.7 fold
- change in IL-1β secretion ([3]; 48 h, 0.25–5 μM DBT, cells from 3 of the 4 donors): increases
